Experimental data gathered from unrelated publications.
Protocols differ between the studies behind these lines.
Target: Histamine H2 receptor (HRH2, Homo sapiens, UniProt P25021)
Concentration: 10 µM

The inhibition of `CCN(CC)CCCC[C@H](NC(=O)[C@H](CC(C)C)NC(=O)[C@H](C)NC(=O)[C@H](Cc1ccccc1)NC(=O)c1ccc(C(C)(C)C)cc1)C(=O)N[C@@H](CO)C(=O)OC` is reported as 1% (ligand displacement, radioligand).
`CCCCCCCCCCCC(=O)OC[C@@H](COP(=O)(O)OCCNC(=O)c1ccc(Cn2c(=O)[nH]c3c(N)nc(OCCOC)nc32)cc1)OC(=O)CCCCCCCCCCC` gave an inhibition of 40% (ligand displacement, radioligand).
`N#CC1(c2ccccn2)CCN(Cc2cc(C(=O)O)c(=O)n3ccccc23)CC1` gave an inhibition of 11.7% (cell-free assay).
The remaining signal of `Nc1ncc(-c2nc(N3CCOCC3)nc(N3CCOCC3)n2)c(C(F)F)n1` is reported as 106% (cell-free assay, radioligand).
For `CC(C)Cn1cnc2c(N)nc3ccccc3c21`, the inhibition was 63% (ligand displacement, radioligand).
`Clc1ccc2c(C3CCN(CCc4c[nH]c5ccccc45)CC3)c[nH]c2c1` gave an inhibition of 53% (ligand displacement, radioligand).
With `COc1ccc(S(=O)(=O)N2CCCCC2)cc1C` the inhibition was less than 30% (ligand displacement, radioligand).
`C[C@H](C(=O)N[C@H]1COc2ccccc2[C@@H]1S(C)(=O)=O)c1ccc(F)cc1` gave an inhibition of -11% (cell-free assay).
`COCc1c(-c2cc3cc(C)cc(OC)c3s2)c2c(N)ncnn2c1CN1CCNC(=O)C1` has an inhibition of -8% (ligand displacement, radioligand).
`Cn1cncc1[C@@](O)(COc1ccc(C#N)cc1-c1ccc(OC(F)(F)F)cc1)c1ccc(C#N)cc1` gave an inhibition of 5.38% (ligand displacement).
The inhibition of `c1ccc(C(NCCNC(c2ccccc2)c2ccccc2)c2ccccc2)cc1` is reported as 99% (cell-free assay).
The inhibition of `CC(C)N1CCC[C@H]1CNC(=O)c1cn(C2CCCC2)c(=O)c2c1c1ccccc1n2C` is reported as 25% (ligand displacement, radioligand).
